The subject of one assay is A-431. As to the kind of experiment: Growth inhibition of human A431 cells after 72 hrs by MTT assay. It counts as functional, cell-based. An outline of the steps: (§1)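 Cell lines were grown in RPMI 1640 with 10% fetal bovine serum and plated at 2 × 10³ cells/well. Compounds were taken up in DMSO, diluted in medium, and applied over a 1–100 range for 72 h, with 0.1% DMSO as control. MTT formazan was read at 595 nm. IC50 came from the dose–response curve, from three separate experiments each run in triplicate.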
(In general: Tetrazolium assays rely on reduction of a dye to a coloured formazan, in cell work by metabolically active cells.)

The next assay relates to PC-3. As to the kind of experiment: Growth inhibition of human PC3 cells after 72 hrs by MTT assay. The class given is functional, cell-based. A digest of the protocol: as §1
Another assay concerns Bcap37. As to the kind of experiment: Growth inhibition of human Bcap37 cells after 72 hrs by MTT assay. It counts as functional, cell-based. A digest of the protocol: as §1
The test system of another assay is BGC-823. As to the kind of experiment: Growth inhibition of human BGC823 cells after 72 hrs by MTT assay. It counts as functional, cell-based. A digest of the protocol: as §1
Assay [1] concerns the target Mitogen-activated protein kinase 1 (Homo sapiens) (UniProt P28482). As to the kind of experiment: Inhibition of EGF-induced ERK2 phosphorylation in PC3 cells at 20 uM after 60 mins. It counts as cell-based. The following applies: PC-3. An outline of the steps: (§2)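 PC3 cells were grown in RPMI 1640 with 10% FBS at 37 °C for 36–48 h, then serum-starved for 24 h. They were pretreated with compound at 20 for 60 min, then stimulated with EGF for 10 min and quenched on ice. Lysates were immunoblotted with anti-phospho-ERK1/2 monoclonal antibody overnight at 4 °C, then secondary antibody for 2–3 h at 25 °C, with ECL detection.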

For assay [2], the target named is Mitogen-activated protein kinase 3 (Homo sapiens) (UniProt P27361). As to the kind of experiment: Inhibition of EGF-induced ERK1 phosphorylation in PC3 cells at 20 uM after 60 mins. It counts as cell-based. Conditions: PC-3. A digest of the protocol: as §2
Chain of Mitogen-activated protein kinase 3 (Homo sapiens) (P27361 whole entry): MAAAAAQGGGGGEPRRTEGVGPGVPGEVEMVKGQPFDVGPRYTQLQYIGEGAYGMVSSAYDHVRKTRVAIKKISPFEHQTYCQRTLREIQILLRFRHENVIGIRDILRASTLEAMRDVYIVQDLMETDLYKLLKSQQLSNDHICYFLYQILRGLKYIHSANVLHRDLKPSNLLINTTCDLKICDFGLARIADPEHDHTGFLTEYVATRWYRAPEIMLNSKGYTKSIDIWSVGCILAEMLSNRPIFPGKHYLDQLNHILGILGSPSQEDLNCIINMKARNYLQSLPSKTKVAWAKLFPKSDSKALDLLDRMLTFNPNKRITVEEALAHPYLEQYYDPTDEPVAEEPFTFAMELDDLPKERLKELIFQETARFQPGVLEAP

Active and inactive are the calls of the source. The rule behind the calls is not given here.

Chain of Mitogen-activated protein kinase 1 (Homo sapiens) (P28482 whole entry): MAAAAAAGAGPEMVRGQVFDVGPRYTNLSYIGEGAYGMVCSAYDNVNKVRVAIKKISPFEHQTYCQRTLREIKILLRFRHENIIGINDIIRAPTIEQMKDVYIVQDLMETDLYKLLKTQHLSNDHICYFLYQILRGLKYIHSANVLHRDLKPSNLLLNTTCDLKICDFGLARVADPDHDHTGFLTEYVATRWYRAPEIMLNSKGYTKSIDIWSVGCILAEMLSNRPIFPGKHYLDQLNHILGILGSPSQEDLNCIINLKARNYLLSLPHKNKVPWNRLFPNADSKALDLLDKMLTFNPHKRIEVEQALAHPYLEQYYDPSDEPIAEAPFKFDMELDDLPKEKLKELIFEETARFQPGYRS

For `COc1cc2c(Nc3ccc(Cl)cc3)ncnc2c(OC)c1OC`, the concentration for half-maximal inhibition (IC50) (in general, the midpoint of a concentration-inhibition curve) was 19 µM with A-431 (Homo sapiens, A-431, 72 h); 31 µM in the assay with PC-3 (Homo sapiens, PC-3, 72 h); 52.2 µM in the assay with Bcap37 (Homo sapiens, Bcap37, 72 h); 34.4 µM in the assay with BGC-823 (Homo sapiens, BGC-823, 72 h).
Regarding `COc1cc2c(Nc3cccc(Br)c3)ncnc2c(OC)c1OC` [listing 1 of 2 here], the IC50 in the assay on A-431 (Homo sapiens, A-431, 72 h) was found to be 7.6 µM; in the assay on PC-3 (Homo sapiens, PC-3, 72 h), 8.9 µM; in the assay with Bcap37 (Homo sapiens, Bcap37, 72 h) it was 12.3 µM; with BGC-823 (bgc-823), 5.8 µM.
In the case of `COc1cc2c(Nc3ccccc3F)ncnc2c(OC)c1OC`, the IC50 was found to be 72.1 µM in the assay on A-431 (Homo sapiens, A-431, 72 h); 18.8 µM in the assay with PC-3 (Homo sapiens, PC-3, 72 h); 63.2 µM with Bcap37 (Homo sapiens, Bcap37, 72 h); 36.7 µM in the assay on BGC-823 (Homo sapiens, BGC-823, 72 h).
The like results for `COc1cc2c(=NCc3ccccc3)[nH]cnc2c(OC)c1OC` were, in that order, 21.2 µM, 36.7 µM, 65.4 µM and 37.7 µM.
Regarding `COc1cc2c(cc1Nc1ncnc3c(OC)c(OC)c(OC)cc13)oc1ccccc12`, the IC50 in the assay with A-431 (Homo sapiens, A-431, 72 h) was 9 µM; in the assay with PC-3 (Homo sapiens, PC-3, 72 h), 9.8 µM; in the assay on Bcap37 (Homo sapiens, Bcap37, 72 h) it was 8.1 µM; in the assay on BGC-823 (Homo sapiens, BGC-823, 72 h), 9.9 µM.
In the case of `COc1cc2c(Nc3cccc(Br)c3)ncnc2c(OC)c1OC` [listing 2 of 2 here], the half-maximal inhibitory concentration (IC50) worked out at 11 µM in the assay with A-431 (a-431), 12.6 µM in the assay with PC-3 (pc-3), 21 µM with Bcap37 (bcap37) and 12.1 µM in the assay with BGC-823 (bgc-823).
Take `COc1cc2c(N[C@H](C)c3ccccc3)ncnc2c(OC)c1OC`: the IC50 was 21 µM with A-431 (Homo sapiens, A-431, 72 h); 18.8 µM in the assay on PC-3 (Homo sapiens, PC-3, 72 h); 23.2 µM in the assay on Bcap37 (Homo sapiens, Bcap37, 72 h); 12 µM with BGC-823 (Homo sapiens, BGC-823, 72 h).
On the same counts, the results for `COc1cc2c(Nc3ccccc3[N+](=O)[O-])ncnc2c(OC)c1OC` are 31 µM, 31.2 µM, 29.9 µM and 21 µM.
The like results for `COc1cc2c(Nc3ccc([N+](=O)[O-])cc3)ncnc2c(OC)c1OC` were, in that order, 45.2 µM, 25.5 µM, 28.9 µM and 32.2 µM.
On to `COc1cc2c(Nc3cccc([N+](=O)[O-])c3)ncnc2c(OC)c1OC`, for which the half-inhibitory concentration (IC50) in the assay on A-431 (Homo sapiens, A-431, 72 h) turned out to be 37.7 µM; in the assay with PC-3 (Homo sapiens, PC-3, 72 h) it was 24.4 µM; with Bcap37 (Homo sapiens, Bcap37, 72 h), 31.1 µM; in the assay on BGC-823 (Homo sapiens, BGC-823, 72 h), 39 µM.
Turning to `COc1cc2c(Nc3ccc(Br)cc3)ncnc2c(OC)c1OC`, the concentration for half-maximal inhibition (IC50) in the assay on A-431 (Homo sapiens, A-431, 72 h) is 42.1 µM; with PC-3 (Homo sapiens, PC-3, 72 h), 23.4 µM; in the assay on Bcap37 (Homo sapiens, Bcap37, 72 h) it was 31.2 µM; in the assay on BGC-823 (Homo sapiens, BGC-823, 72 h), 23.8 µM.
The like results for `COc1cc2c(Nc3cccc(F)c3)ncnc2c(OC)c1OC` [listing 1 of 2 here] were, in that order, 29.7 µM, 35.6 µM, 21 µM and 29.9 µM.
As to `COc1cc2ncnc(Nc3cccc(Br)c3)c2cc1OC`, the outcome in assay [1] and in assay [2] was Active. Besides, the IC50 turned out to be 8.9 µM with PC-3 (Homo sapiens, PC-3, 72 h); 13.7 µM in the assay with Bcap37 (Homo sapiens, Bcap37, 72 h); 16.8 µM in the assay on BGC-823 (Homo sapiens, BGC-823, 72 h).
With `COc1cc2c(Nc3ccc(O)cc3)ncnc2c(OC)c1OC`, the concentration for half-maximal inhibition (IC50) with A-431 (Homo sapiens, A-431, 72 h) stood at 22.2 µM; in the assay on PC-3 (Homo sapiens, PC-3, 72 h) it was 20.1 µM; in the assay with Bcap37 (Homo sapiens, Bcap37, 72 h), 45.5 µM; in the assay on BGC-823 (Homo sapiens, BGC-823, 72 h) it was 35.4 µM.
For the compound `COc1cc(Nc2ncnc3c(OC)c(OC)c(OC)cc23)cc(OC)c1OC`, the IC50 with A-431 (Homo sapiens, A-431, 72 h) was 65.4 µM; in the assay on PC-3 (Homo sapiens, PC-3, 72 h) it was 30 µM; in the assay with Bcap37 (Homo sapiens, Bcap37, 72 h), 76.5 µM; with BGC-823 (Homo sapiens, BGC-823, 72 h), 23.1 µM.
Consider `COc1cc2c(Nc3ccc(F)cc3)ncnc2c(OC)c1OC`, for which the concentration for half-maximal inhibition (IC50) was determined as 29 µM in the assay with A-431 (Homo sapiens, A-431, 72 h); 24.5 µM with PC-3 (Homo sapiens, PC-3, 72 h); 28.7 µM with Bcap37 (Homo sapiens, Bcap37, 72 h); 39.6 µM with BGC-823 (Homo sapiens, BGC-823, 72 h).
On the same counts, the results for `COc1cc2c(N[C@@H](C)c3ccccc3)ncnc2c(OC)c1OC` are 12 µM, 10 µM, 12.9 µM and 11.9 µM.
On the same counts, the results for `COc1cc2c(Nc3cccc(Cl)c3)ncnc2c(OC)c1OC` are 32.1 µM, 19 µM, 21 µM and 19 µM.
In the case of `COc1cc2c(Nc3cccc(F)c3)ncnc2c(OC)c1OC` [listing 2 of 2 here], the values for the IC50 in the assay on PC-3 (pc-3), with Bcap37 (bcap37) and in the assay with BGC-823 (bgc-823) were 25.3 µM, 22.1 µM and 28.9 µM, respectively.
As to `COc1cc2c(Nc3ccc(Br)cc3Cl)ncnc2c(OC)c1OC`, the IC50 in the assay on A-431 (Homo sapiens, A-431, 72 h) was 51.5 µM; in the assay on PC-3 (Homo sapiens, PC-3, 72 h), 21 µM; in the assay on Bcap37 (Homo sapiens, Bcap37, 72 h), 89 µM; in the assay with BGC-823 (Homo sapiens, BGC-823, 72 h), 31 µM.

Source of the values: ChEMBL document CHEMBL1143761, “Synthesis and bioactivities of 6,7,8-trimethoxy-N-aryl-4-aminoquinazoline derivatives” (Bioorg Med Chem, 2007).
